# Sampled rows, rich in hits. Any-hit rate of the full collection: about 1.9%.
# TbMetRS inhib: Trypanosoma brucei MetRS inhibition; purified T. brucei MetRS, ATP depletion, Kinase-Glo luminescence; inhibition, % at 11.9 µM; actives 0.4% (n = 360,000);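 active means inhibition above a per-plate cutoff of the control wells' mean inhibition plus 3 SD, cut at about 5.5% in these data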
#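 Test system – parasite MetRS enzyme · Reagent – substrates ATP, L-methionine and bulk Escherichia coli tRNA · Doses – 11.9 µM compound single dose, 0.9% DMSO · Times – 15 min enzyme-compound preincubation, 2 h reaction, 10 min detection, 25 °C · Signal – Kinase-Glo luminescence, ATP depletion format · Controls – DMSO-only wells as low control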
# PLCb3 inh: inhibitors of human phospholipase C beta3; inhibition, % at 12.2 µM; actives 0.18% (n = 370,000); Q01970; Purified PLC-beta3, fluorogenic substrate, fluorescence
# HGIII-sPLA2 inh: Inhibits HGIII-sPLA2 liposome hydrolysis, primary screen. Q9NZ20. QFRET BODIPY PC-A2 liposome hydrolysis, fluorescence. inhibition, % at 12.2 µM. actives 0.56% (n = 370,000);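 active means inhibition above mean plus 3 SD of compounds lying within the high and low control bounds, cut at about 19% in these data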
# PLCg1 inh: inhibitors of human phospholipase C gamma1 | P19174 | purified PLC-gamma1, fluorogenic substrate, fluorescence | inhibition, % at 12.2 µM | actives 0.84% (n = 370,000) | AID 720700; in the data active means inhibition above about 9.5%
# PLCg1 ctr: inhibits human PLC-gamma1 in PLC-beta3 counter-screen; AID 743258; purified PLC-gamma1, fluorogenic substrate, fluorescence; actives 3.1% (n = 3,300); shares compounds with PLCg1 inh; inhibition, % at 12.3 µM; in the data active means inhibition above about 9.5%
# PLCbeta3 conf: confirmation of human PLC-beta3 inhibitors | actives 1% (n = 3,300) | inhibition, % at 12.3 µM | shares compounds with PLCg1 inh | AID 743261 | purified PLC-beta3, fluorogenic substrate fluorescence
# A number is an active result; n = inactive; x = not tested or not shown. Unless noted, no stated cut-off is given here; in the data, active means inhibition above about 11%; inactive means the rest.
SMILES,TbMetRS inhib,PLCb3 inh,HGIII-sPLA2 inh,PLCg1 inh,PLCg1 ctr,PLCbeta3 conf
CCC12CN3CC(CC)(CN(C1)C3c1ccc([N+](=O)[O-])o1)C2=O (stereo not given),n,n,n,11,n,n
Cc1ccc(-c2nc(C3CCCN(S(=O)(=O)c4ccc(Cl)s4)C3)no2)cc1 (stereo not given),x,n,n,n,x,x
O=Cc1cc(N=Nc2cccc(C(=O)O)c2)ccc1O,n,n,n,13.7,29.1,n
CN(C)S(=O)(=O)c1ccc(C(=O)Nc2nnc(Cc3ccccc3)s2)cc1,n,11.3,n,n,n,n
Cc1ccc2[nH]c(O)c(N=NC(=O)CCc3ccccc3)c2c1Br,n,n,n,9.9,n,n
O=C(NCCc1ccccn1)c1cccc(S(=O)(=O)N2CCCCCC2)c1,n,13.7,n,14.9,n,n
Cn1c(=O)c2c(nc(NCc3cccnc3)n2Cc2cccc(C(F)(F)F)c2)n(C)c1=O,n,n,n,12,n,n
[O-]C1=N/[N+](=C/c2ccccc2Cl)CC1,n,n,n,11.4,n,n
NC(=O)C1CCN(c2nc(-c3ccc4c(c3)CCO4)cs2)CC1,x,n,n,n,x,x
COc1ccc(CN2C[C@]3(C=C(C)Cn4c(=O)n(-c5ccccc5)c(=O)n43)N(C(=O)OCc3ccccc3)C2=NC(=O)c2ccccc2)c(OC)c1,x,n,n,n,x,x
CCNC(=S)N(CCc1ccc(S(N)(=O)=O)cc1)C1CC(=O)N(c2ccccc2)C1=O (stereo not given),n,n,n,n,x,x
O=C(CCc1ccccc1)Oc1ccccc1[N+](=O)[O-],x,n,n,12.9,n,n
COc1cccc(N(C)C(=O)[C@@H](C2CC2)[C@@H](O)c2ccc3ccccc3c2)c1,x,n,n,n,x,x
CCO[C@H]1OC(C(=O)NCc2nc3ccccc3[nH]2)=C[C@@H](C)[C@@H]1CCCO,n,n,n,n,x,x
Cn1c(C(O)c2ccc(Cl)cc2)nc(Cl)c1Cl (stereo not given),n,n,n,11.1,n,n
Cc1ccc2nc(C3CCN(C(=O)NCc4ccccc4)CC3)[nH]c2c1,n,n,n,10.1,n,n
CSCC[C@H](NC(=O)COc1ccc(Cl)cc1)C(=O)N1CCC2(CC1)NCCc1[nH]cnc12,n,n,n,11.3,n,n
O=C1NC(=S)N/C1=C\c1cccnc1,n,n,n,n,x,x
Oc1cccc2c(NC(=S)Nc3ccc(SC(F)F)cc3)cccc12,n,n,n,n,x,x
O=C(NCCc1nc2ccccc2n1CCOc1ccc2cccnc2c1)C1CCCCC1,x,n,n,n,x,x
O=C(CSc1nc2ncccc2[nH]1)N1CCOCC1,x,n,n,n,x,x
CCc1cc(C(=O)NNC(=O)CCl)sc1C,n,n,n,10.6,n,n
CN(C)c1ccc(C(=O)NCC2CCN(C(=O)C(=O)c3cccs3)CC2)cc1,x,n,n,n,x,x
CC(C)Oc1ccc(CN2CCC2(C)C(=O)Nc2ccc3c(c2)OCO3)cc1 (stereo not given),n,n,n,12,n,n
N#Cc1ccc(S(=O)(=O)N2CCN(CC(=O)Nc3ccccc3C(=O)NC3CC3)CC2)cc1,n,n,n,9.7,n,n
SMILES,TbMetRS inhib,PLCb3 inh,HGIII-sPLA2 inh,PLCg1 inh,PLCg1 ctr,PLCbeta3 conf
CC1CCN(C(=O)CSc2nc3c(cnn3-c3ccc(Cl)cc3)c(=O)[nH]2)CC1,n,11.3,n,10.0,n,n
CCOc1cc(CCNC(=O)c2cc3sccc3n2CC)ccc1OC,x,n,n,n,x,x
COc1ccc2c(c1)[C@@]1(OCCC=C[C@H]1C)C(=O)N2Cc1ccc(Br)cc1,x,n,n,n,x,x
CCc1ccc(NC(=O)[C@H](C)NC(=O)C2CCN(C(=O)[C@@H](N)CC(C)C)CC2)cc1,n,n,n,n,x,x
O=C(OCC#CCSc1nnc(-c2cccc3ccccc23)o1)c1ccccc1,x,n,n,n,x,x
CC(=O)c1cc2c(cc1NC(=O)CCNC(=O)c1ccccc1Cl)OCO2,n,n,n,n,x,x
O=C(Nc1cc(Cl)ccc1O)C1CC(c2c(F)cccc2Cl)=NO1 (stereo not given),n,n,n,10.1,n,n

# Bioassay records (PubChem BioAssay)
